The source made the active and inactive calls.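 How the source made its calls, unless noted: active means compounds giving at least 50% inhibition in the cell-based MKP-3 phosphatase rescue imaging test; inactive means the rest.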
Tests used:
[1] = inhibitors of TNFa-induced NFkB p65 translocation, primary screen, imaging, HUVEC, MLSMR starter and 10KST1 sets (AID 438;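 active means inhibition above 20% together with a positive visual image hit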;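 further: compound added about 3h40 before a 20 min TNFalpha stimulation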;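 on inhibition: signal is the nuclear over cytoplasmic p65 intensity ratio per well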); settings: HUVEC TNFa-induced p65 nuclear translocation; cell count: measured here: nuclei count (cytotoxicity indicator), at 2.08 µM; inhibition: at 2 µM, stronger effect = higher value, 0% TNFa-plus-vehicle, 100% no-TNFa wells
[2] = inhibitors of E-selectin induction by TNFa, primary screen, imaging, HUVEC, immunofluorescence, MLSMR starter and 10KST1 sets (AID 487;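 active means visually confirmed hit in the image check and inhibition above 20%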;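 on inhibition: signal is fraction of cell area covered by stained E-selectin grains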;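 on nuclei count: 100% = median nuclei count of all wells on the same plate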); settings: HUVEC TNFalpha-induced E-selectin immunofluorescence imaging, at 2 µM; inhibition: stronger effect = higher value; nuclei count: measured here: cell number, toxicity
[3] = DUSP6 inhibitors restoring Erk phosphorylation by chemical complementation, primary imaging in DUSP6-transfected HeLa (AID 609); settings: HeLa MKP-3 transfected, phospho-Erk imaging KS statistic, at 10 µM, cells stimulated with TPA for 15 min;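 on inhibition: phospho-Erk level distribution per well compared with pooled transfected vehicle control wells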
[4] = target: Dual specificity protein phosphatase 6 (Homo sapiens) (UniProt Q16828); assay: as above; settings: HeLa MKP-3 transfected, phospho-Erk imaging KS statistic; at 10 µM; stronger effect = higher value; cells stimulated with TPA for 15 min
Dual specificity protein phosphatase 6 (Homo sapiens), sequence (Q16828 whole entry, looked up): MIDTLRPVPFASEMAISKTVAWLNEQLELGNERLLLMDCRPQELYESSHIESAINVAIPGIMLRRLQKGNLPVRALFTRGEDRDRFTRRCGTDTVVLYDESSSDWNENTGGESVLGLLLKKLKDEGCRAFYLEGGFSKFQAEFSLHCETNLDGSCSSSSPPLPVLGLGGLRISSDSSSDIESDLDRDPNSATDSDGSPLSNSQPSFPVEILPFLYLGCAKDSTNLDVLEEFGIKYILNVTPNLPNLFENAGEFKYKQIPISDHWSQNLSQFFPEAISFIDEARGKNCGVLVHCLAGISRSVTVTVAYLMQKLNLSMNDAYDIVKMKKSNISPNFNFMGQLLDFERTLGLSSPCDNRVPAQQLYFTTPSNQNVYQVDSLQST

[5] = target: Voltage-gated potassium channel subunit beta-2 (Rattus norvegicus) (UniProt P62483); assay: KvBeta enzyme negative modulators, primary screen, biochemical, NADPH fluorescence (AID 622;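 active means fluorescence slope higher than the sample average by over 3 SD, cut at about -0.22 in these data, passing the limit was not always enough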;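 further: slope of raw intensity against log time taken from 70 to 1610 s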); settings: recombinant KvBeta, 4-cyanobenzaldehyde reduction, at 10 µM, stronger effect = higher value
Voltage-gated potassium channel subunit beta-2 (Rattus norvegicus), sequence (P62483 whole entry, looked up): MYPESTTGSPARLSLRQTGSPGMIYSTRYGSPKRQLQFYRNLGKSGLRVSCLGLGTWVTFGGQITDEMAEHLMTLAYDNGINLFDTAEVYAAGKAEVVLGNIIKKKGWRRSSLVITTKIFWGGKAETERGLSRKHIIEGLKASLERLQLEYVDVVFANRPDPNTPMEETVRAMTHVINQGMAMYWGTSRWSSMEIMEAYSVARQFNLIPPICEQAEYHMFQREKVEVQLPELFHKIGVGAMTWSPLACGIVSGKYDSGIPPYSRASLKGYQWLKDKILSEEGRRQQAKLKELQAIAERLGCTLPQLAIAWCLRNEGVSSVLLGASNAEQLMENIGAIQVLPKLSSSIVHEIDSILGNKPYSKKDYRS

[6] = target: Voltage-gated potassium channel subunit beta-2 (Rattus norvegicus) (UniProt P62483); assay: KvBeta positive modulators, primary screen, biochemical, NADPH fluorescence (AID 623;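 active means NADPH fluorescence slope more negative than the mean of all samples by about 3 SD, 99.7% confidence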;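 further: fluorescence intensity change per second fitted from 20 to 320 s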); settings: Recombinant KvBeta, NADPH fluorescence decrease slope, 10 min; at 10 µM; stronger effect = lower value
[7] = target: Alpha-2C adrenergic receptor (Homo sapiens) (UniProt P18825); assay: modulators of alpha2C/GIRK thallium flux, primary screen, cell-based, HEK293 alpha2C/GIRK1/2 (AID 624;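 active means fluorescence slope after compound addition differing from the mean of all screened samples at 99.7% confidence, in either direction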;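 further: slope of fluorescence ratio to pre-addition baseline per second over 15 to 24 s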); settings: thallium flux BTC fluorescence, at 10 µM, actives lie on both sides
Alpha-2C adrenergic receptor (Homo sapiens), sequence (P18825 whole entry, looked up): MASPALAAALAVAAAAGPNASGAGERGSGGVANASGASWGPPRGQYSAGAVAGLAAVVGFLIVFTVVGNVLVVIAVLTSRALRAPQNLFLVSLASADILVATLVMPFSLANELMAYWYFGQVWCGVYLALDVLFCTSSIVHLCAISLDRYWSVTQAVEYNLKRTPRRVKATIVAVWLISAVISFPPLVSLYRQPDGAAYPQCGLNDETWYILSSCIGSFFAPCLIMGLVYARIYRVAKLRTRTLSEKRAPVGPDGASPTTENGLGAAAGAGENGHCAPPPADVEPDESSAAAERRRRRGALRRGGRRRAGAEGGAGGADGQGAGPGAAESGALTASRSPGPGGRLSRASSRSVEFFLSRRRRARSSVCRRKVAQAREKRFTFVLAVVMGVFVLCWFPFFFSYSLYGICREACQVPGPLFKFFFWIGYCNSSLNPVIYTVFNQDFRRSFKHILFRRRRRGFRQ

[8] = inhibitors of larval lipid processing in zebrafish, primary screen, whole organism, PED6 fluorescence, gall bladder and intestine (AID 686;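 active means a full or partial loss of lipid-probe fluorescence in the fish gall bladder, intestine or both, judged by eye; inactive means no fluorescence loss, or compound toxic to the fish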;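 further: larvae 5 to 7 days old with five fish per well; signal comes from phospholipase A2 cleavage of quenched PED6 carried via bile; overnight exposure to compound and PED6 before scoring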); settings: Zebrafish larvae PED6 lipid processing, fluorescence scoring; screened at 20 µM (by protocol)
Summary of the method: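 Also added: quenched phospholipase substrate PED6, 100 nM final, ingested by larvae; System: zebrafish larvae, 5-7 d; Quantity: 5 larvae per well; Compound: 20 µM single dose; Schedule: overnight compound and PED6 incubation; Read-out: visual per-well fluorescence inhibition score; Measured by: By-eye fluorescence microscopy; Medium: E3.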

[9] = inhibitors of Chlamydomonas gravitaxis, primary screen, whole organism, Chlamydomonas reinhardtii, WT vs cilia-less mutant, absorbance, 96-well (AID 463189;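 active means inhibition at or above 50% relative to wild type and mutant plate controls; inactive means inhibition below 50%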;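 further: 0% = wild type cc124 cells in DMSO and 100% = ciliumless bld1 mutant cells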); settings: OD600 absorbance, 2 days, at 10 µM, stronger effect = higher value
[10] = measured here: cell density z-score
[11] = measured here: nuclear c-Myc green intensity z-score
[12] = measured here: nuclear pErk red intensity z-score, stronger effect = higher value

Row | SMILES | cell count [1] | inhibition [1] | inhibition [2] | nuclei count [2] [%] | z-score [3, 10] | z-score [3, 11] | z-score [3, 12] | inhibition [4] | fluorescence slope [5] | NADPH fluorescence slope [6] | slope [7] | outcome [8] | inhibition [9]
1 | COc1cccc(C(=O)N2CCN(S(=O)(=O)Cc3ccccc3)CC2)c1OC | 424 | -16.3% (inactive) | -254% (inactive) | 195 | 0.309 | -0.845 | -0.459 | 12.7% (inactive) | -0.291 (inactive) | 1.9e-05 (inactive) | 0.00419 (inactive) | inactive | 17.5% (inactive)
2 | Nc1nnc(CSCc2ccc(F)cc2)s1 | 537 | 7% (inactive) | 23.2% (inactive) | 111 | -1.12 | 1.17 | -0.516 | -13.3% (inactive) | -0.473 (inactive) | -2.4e-05 (inactive) | 0.00497 (inactive) | inactive | 3.98% (inactive)
3 | COc1ccc(OCC(=O)N2CCN(C(=O)c3cccc4ccccc34)CC2)cc1 | 413 | -2.6% (inactive) | -293% (inactive) | 133 | -0.479 | 0.976 | -0.768 | 3.66% (inactive) | -0.448 (inactive) | -1.4e-05 (inactive) | 0.00599 (inactive) | inactive | 0.794% (inactive)
4 | CCOc1ccc(CCNC(=O)C(O)c2ccccc2)cc1 (stereo unspecified) | 632 | -0.6% (inactive) | 18.6% (inactive) | 150 | -1.06 | 0.643 | -0.425 | 5.57% (inactive) | -0.517 (inactive) | -4.4e-05 (inactive) | 0.0068 (inactive) | inactive | 25.5% (inactive)
5 | CSc1nc2sc3c(c2c2nnnn12)CC(C)(C)OC3 | 661 | -6.7% (inactive) | -16.2% (inactive) | 187 | -1.26 | 1.03 | 0.586 | -5.89% (inactive) | -0.496 (inactive) | -6.6e-05 (inactive) | 0.00446 (inactive) | inactive | 16.5% (inactive)
6 | O=C1[C@@H]2[C@H](C(=O)N1n1cnnc1)[C@H]1C=C[C@@H]2C1 | 618 | -4.3% (inactive) | -49.4% (inactive) | 143 | -1.23 | -0.0869 | -0.601 | 4.25% (inactive) | -0.529 (inactive) | -6.9e-05 (inactive) | 0.00514 (inactive) | inactive | 13.5% (inactive)
7 | c1ccc2c(c1)NC(c1ccncc1)n1c-2nc2ccccc21 (stereo unspecified) | 301 | 5% (inactive) | -118% (inactive) | 108 | -1.27 | 1.48 | 0.784 | -2.91% (inactive) | -0.384 (inactive) | -5.4e-05 (inactive) | 0.00501 (inactive) | inactive | -2.42% (inactive)
8 | CC(C)CC(=O)Nc1ncnc2c1C(=O)CC(C)(C)C2 | 635 | -9.9% (inactive) | 35.4% (inactive) | 167 | 0.463 | -0.408 | 0.517 | 1.12% (inactive) | -0.413 (inactive) | -5.4e-05 (inactive) | 0.00518 (inactive) | inactive | -3.52% (inactive)
9 | Cc1nc2sc3c(c2c(=O)o1)CC(C)(C)OC3 | 555 | -9.6% (inactive) | 23.7% (inactive) | 115 | 0.476 | 1.45 | -1.12 | 7.7% (inactive) | -0.461 (inactive) | -1.1e-05 (inactive) | 0.0057 (inactive) | inactive | -15.1% (inactive)
10 | CCOC(=O)c1[nH]c2ccc(Br)cc2c1NC(=O)CCN1CCN(C(=O)OCC)CC1 | 545 | -23.3% (inactive) | -94.6% (inactive) | 158 | -0.326 | -0.22 | -0.0275 | -7.86% (inactive) | -0.522 (inactive) | -4.7e-05 (inactive) | 0.00482 (inactive) | inactive | 18.6% (inactive)
11 | COc1cc(C2C3C(=O)N(c4ccc(F)cc4)C(=O)C3ON2c2ccccc2)ccc1O (stereo unspecified) | 470 | -13.5% (inactive) | -60% (inactive) | 137 | -1.73 | -0.628 | 0.0709 | -13.3% (inactive) | -0.498 (inactive) | -3.2e-05 (inactive) | 0.00461 (inactive) | inactive | 16.5% (inactive)
12 | CC(C)C1Cc2c(sc3c2c(=O)n(-c2ccccc2)c2nncn32)CO1 (stereo unspecified) | 603 | -21.3% (inactive) | -90.9% (inactive) | 179 | -0.575 | -0.884 | 1.06 | 3.56% (inactive) | -0.379 (inactive) | -5.4e-05 (inactive) | 0.00589 (inactive) | inactive | -0.205% (inactive)
13 | COc1nc(NS(=O)(=O)c2ccc(C)cc2)nc(C)c1Cl | 718 | 3.9% (inactive) | -62.9% (inactive) | 170 | -1.13 | 1.46 | -0.341 | 1.48% (inactive) | -0.346 (inactive) | -3.1e-05 (inactive) | 0.00526 (inactive) | inactive | -6.39% (inactive)
14 | CCOC(=O)c1c(CN2CCCCC2)oc2ccc(OC)cc12 | 344 | -9.3% (inactive) | -46.9% (inactive) | 142 | 0.114 | 0.591 | 0.702 | -7.01% (inactive) | -0.416 (inactive) | -0.000135 (inactive) | 0.00729 (inactive) | inactive | 4.54% (inactive)
15 | CSC1=C(C#N)C(c2ccc(C)s2)CC(=O)N1 (stereo unspecified) | 411 | -0.1% (inactive) | 13.9% (inactive) | 63.5 | 0.0106 | 2.55 | -0.606 | 13.2% (inactive) | -0.511 (inactive) | -5e-05 (inactive) | 0.00472 (inactive) | inactive | 24% (inactive)
16 | OCCN(CCO)c1ncnc2c1sc1nc(N3CCOCC3)c3c(c12)CCCC3 | 597 | -26.4% (inactive) | -62.2% (inactive) | 167 | 0.421 | -0.458 | -0.129 | 7.73% (inactive) | -0.275 (inactive) | 1.3e-05 (inactive) | 0.00534 (inactive) | inactive | -3.05% (inactive)
17 | CC(NC(=O)OC(C)(C)C)C(=O)Oc1ccc2ccc(=O)oc2c1 (stereo unspecified) | 566 | -16.8% (inactive) | -178% (inactive) | 183 | 0.378 | 1.02 | -0.959 | 28.6% (inactive) | -0.0856 (inactive) | -1.3e-05 (inactive) | 0.00547 (inactive) | inactive | 1.2% (inactive)
18 | Cc1ccc2c(c1)[C@@H]1CN(C)CC[C@@H]1N2S(=O)(=O)c1ccc(F)cc1 | 507 | -8.3% (inactive) | -69% (inactive) | 199 | -0.629 | -0.478 | -0.18 | -8.27% (inactive) | -0.324 (inactive) | -2.1e-06 (inactive) | 0.00411 (inactive) | inactive | 10.5% (inactive)
19 | Oc1c(C=NCc2ccncc2)sc2ccccc12 | 666 | -11.1% (inactive) | -63.6% (inactive) | 177 | -0.185 | 0.688 | 2.15 | -4.27% (inactive) | -0.425 (inactive) | -6.8e-05 (inactive) | 0.00509 (inactive) | inactive | -6.05% (inactive)
20 | CC1(C)Cc2c(C#N)c(NCCN3CCOCC3)nc(-c3ccco3)c2CO1 | 579 | -8.4% (inactive) | -62.4% (inactive) | 149 | 0.114 | 1.74 | -1.62 | 26.5% (inactive) | -0.295 (inactive) | -3e-06 (inactive) | 0.00581 (inactive) | inactive | 34% (inactive)
21 | Cc1cccc(OCC(=O)N2CCC(N3CCOCC3)CC2)c1 | 356 | -12.6% (inactive) | -156% (inactive) | 149 | 2.22 | -1.72 | 0.299 | 17% (inactive) | -0.406 (inactive) | -4.5e-05 (inactive) | 0.00455 (inactive) | inactive | 11.3% (inactive)
22 | O=C1OC(Nc2ccc(Br)cc2F)c2ccccc21 (stereo unspecified) | 426 | -1.6% (inactive) | -16.9% (inactive) | 149 | 0.057 | -0.568 | 0.211 | -2.91% (inactive) | -0.383 (inactive) | -4.6e-05 (inactive) | 0.00575 (inactive) | inactive | -4.19% (inactive)
23 | C=CCc1cccc(/C=N/c2ncn[nH]2)c1O | 470 | -9% (inactive) | -90.5% (inactive) | 148 | -0.648 | 0.659 | -0.784 | 11.9% (inactive) | -0.491 (inactive) | -0.000107 (inactive) | 0.00453 (inactive) | inactive | -13.3% (inactive)
24 | O/N=C(\c1ccc2c(c1)OCCO2)C1CCCCC1 | 483 | -8.4% (inactive) | 0.8% (inactive) | 88.1 | -0.525 | -0.257 | 1.15 | -1.98% (inactive) | -0.497 (inactive) | -3.9e-05 (inactive) | 0.00548 (inactive) | inactive | 124% (active)
25 | CCc1c(C(=O)O)[nH]c2ccc(Br)cc12 | 581 | -1.8% (inactive) | -21.7% (inactive) | 171 | -0.258 | -0.825 | 2.03 | -7.01% (inactive) | -0.367 (inactive) | -5.4e-05 (inactive) | 0.00495 (inactive) | inactive | -2.83% (inactive)
26 | Cc1ccc(S(=O)(=O)c2cc3c(=O)n4ccccc4nc3n(C)c2=N)cc1 | 563 | -16.4% (inactive) | -78% (inactive) | 162 | 0.476 | -0.181 | 0.227 | -16.8% (inactive) | -0.453 (inactive) | -3.3e-05 (inactive) | 0.00439 (inactive) | inactive | 1.37% (inactive)
27 | CC(C)OC(=O)CC1=NC(=O)CS1 | 693 | -4% (inactive) | -27.6% (inactive) | 175 | -0.0687 | -1.07 | 0.103 | -0.624% (inactive) | -0.423 (inactive) | -4.2e-05 (inactive) | 0.00582 (inactive) | inactive | -2.62% (inactive)

Source: PubChem BioAssay
